Reference: ChEMBL document CHEMBL3046042, “3-(4-Methylfuran-3-yl)propan-1-ol: a white-spotted Stinkbug ( Eysarcoris ventralis ) repellent produced by an endophyte isolated from green foxtail” (2010)

Experiments:
Assay type in all cases: functional
[1] = system: Eysarcoris; assay: Repellent activity against Eysarcoris ventralis assessed as reduction in number of bugs at 0.1 umol measured after 30 min
In short: (§1)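 Two-choice bottle assay. Sample dissolved in acetone, 50 μL applied to filter paper strip (5 × 40 mm); control strip got acetone only. Strips dried, each placed in a glass bottle joined to the apparatus. Twenty E. ventralis adults released, held at 10 °C under light; bugs per bottle counted after 30 min. Repellency calculated by formula; four repeats, average ± standard error.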

[2] = system: Eysarcoris; assay: Repellent activity against Eysarcoris ventralis assessed as reduction in number of bugs at 0.01 umol measured after 30 min; in short: as §1
[3] = system: Eysarcoris; assay: Repellent activity against Eysarcoris ventralis assessed as reduction in number of bugs at 1 umol measured after 30 min; in short: as §1
[4] = system: Eysarcoris; assay: Repellent activity against Eysarcoris ventralis assessed as reduction in number of bugs at 0.003 umol measured after 30 min; in short: as §1

`c1ccc2ccccc2c1` [NAPHTHALENE] showed a Repellency [1] of 44.6%, a Repellency [2] of 40.7% and a Repellency [3] of 80.4%.
`CC(=O)OCCCc1cocc1C` was tested, and the Repellency [1] was 90.2%, the Repellency [2] was 7.3% and the Repellency [4] was 10.7%.
With `CCCC(=O)OCCCc1cocc1C` the Repellency [1] was 51.8%, the Repellency [2] was -19.4% and the Repellency [3] was 96.4%. For the same compound, the Repellency [4] was 19.5%.
`Cc1cocc1CCCOC(=O)c1ccccc1` showed a Repellency [1] of 5.3% and a Repellency [3] of 40.7%.
`CCC(=O)OCCCc1cocc1C` was tested, and the Repellency [1] was 58%, the Repellency [2] was 20.5% and the Repellency [3] was 89.3%.
With `Cc1cocc1CCCO` the Repellency [1] was 5.7% and the Repellency [3] was 89.3%.
